Results on 13 compounds are retold here after ChEMBL document CHEMBL1137712, “Antidyslipidemic and antioxidative activities of 8-hydroxyquinoline derived novel keto-enamine Schiffs bases” (Eur J Med Chem, 2009).

Data set [1] concerns Rattus norvegicus. In words: Antidyslipidemic activity against triton-induced hyperlipidemia in Charles Foster rat assessed as reduction in total cholesterol level at 100 mg/kg, po after 18 hrs by spectrophotometry relative to control. It counts as functional. Also noted: scale not given: the % may be the effect or the level left. An outline of the steps:
(§1)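 Male adult Charles Foster rats (200–225 g), six per group. Triton WR-1339 400 mg/kg ip with simultaneous oral dosing at 100 mg/kg in 0.2% w/v gum acacia suspension; diet withdrawn; vehicle controls. At 18 h, thiopentone anaesthesia, retro-orbital blood into EDTA, plasma diluted 1:3 in saline; Tc, Tg, Pl by standard enzymatic kits; Student's t-test versus triton group, P<0.05.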

In data set [2] the test system is Rattus norvegicus. As to the kind of experiment: Antidyslipidemic activity against triton-induced hyperlipidemia in Charles Foster rat assessed as reduction in phospholipid level at 100 mg/kg, po after 18 hrs by spectrophotometry relative to control. It counts as functional. On the set-up: scale not given: the % may be the effect or the level left. An outline of the steps: as §1

The subject of data set [3] is Rattus norvegicus. In words: Antidyslipidemic activity against triton-induced hyperlipidemia in Charles Foster rat assessed as reduction in triglyceride level at 100 mg/kg, po after 18 hrs by spectrophotometry relative to control. Format: functional. On the set-up: scale not given: the % may be the effect or the level left. An outline of the steps:
as §1

For data set [4], the system named is Rattus norvegicus. As to the kind of experiment: Antidyslipidemic activity in Charles Foster rat hyperlipidemia model assessed as suppression of triton-induced post heparin lipolytic activity at 100 mg/kg, po after 18 hrs by spectrophotometry relative to control. Format: functional. An outline of the steps:
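Post-heparin lipolytic activity in plasma of male Charles Foster rats given triton WR-1339 400 mg/kg ip plus oral dose 100 mg/kg in gum acacia, six per group, sampled at 18 h; assayed spectrophotometrically per Wing and Robinson, expressed as nmol free fatty acid formed/h/ml plasma; triton group compared with control, treated with triton group.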

Data set [5] is described as follows: Antioxidant activity assessed as inhibition microsomal lipid peroxidation at 200 ug/ml by thiobarbituric acid test. Format: functional. Also noted: scale not given: the % may be the effect or the level left. Particulars: Microsome.
Data set [6] is described as follows: Antioxidant activity assessed as inhibition of xanthine-xanthine oxidase generated superoxide anion radical production at 200 ug/ml by spectrophotometry. It counts as functional. Also noted: scale not given: the % may be the effect or the level left. The procedure, abridged:
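Superoxide generated by xanthine, xanthine oxidase 0.04 U and nitroblue tetrazolium in 100 mM phosphate buffer pH 8.2, with or without compound sonicated in buffer; 37 °C for 30 min, stopped with glacial acetic acid; formazan read at 560 nm, percent inhibition from absorption coefficient 7.2 × 10³ M/cm; allopurinol reference.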

A short description of data set [7]: Antioxidant activity assessed as inhibition non-enzymatic reactants generated hydroxyl radical production at 200 ug/ml by spectrophotometry. It counts as functional. Also noted: scale not given: the % may be the effect or the level left. The procedure, abridged: (§2)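 Hydroxyl radicals generated non-enzymically from deoxyribose 2.8 mM, FeSO4 2 mM, sodium ascorbate 2.0 mM and H2O2 2.8 mM in 50 mM KH2PO4 pH 7.4, with or without compound, 37 °C for 90 min; MDA measured spectrophotometrically by thiobarbituric acid method, with reference samples and reagent blanks; mannitol reference.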

A short description of data set [8]: Antioxidant activity assessed as inhibition non-enzymatic reactants generated hydroxyl radical production at 100 ug/ml by spectrophotometry. Also noted: scale not given: the % may be the effect or the level left. Format: functional. An outline of the steps: as §2
The nature of data set [9]: Antioxidant activity assessed as inhibition of xanthine-xanthine oxidase generated superoxide anion radical production at 20 ug/ml by spectrophotometry. It counts as functional. On the set-up: scale not given: the % may be the effect or the level left. An outline of the steps:
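Superoxide generated enzymatically with xanthine, xanthine oxidase (0.04 U) and nitroblue tetrazolium in 100 mM phosphate buffer, pH 8.2, with or without test sample. Samples sonicated in phosphate buffer before use. Incubated 30 min at 37 °C, then stopped with glacial acetic acid. Formazan read at 560 nm. Percent inhibition calculated using formazan absorption coefficient 7.2 × 10³ M/cm.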

Data set [10] in a line: Cytotoxicity against primary osteoblast cells. It counts as cell-based.
For data set [11], the system named is Vero. In words: Cytotoxicity against african green monkey Vero cells. Format: cell-based. Particulars: chlorocebus sabaeus.
Data set [12] in a line: Antioxidant activity assessed as inhibition microsomal lipid peroxidation at 100 ug/ml by thiobarbituric acid test. Particulars: Microsome. Format: functional. Also noted: scale not given: the % may be the effect or the level left.

Active and inactive are the calls of the source. No cut-off for these calls is given here.

With `Cc1ccc(C)c(OCCCC(C)(C)C(=O)O)c1` [GEMFIBROZIL], the Activity in [1] turned out to be 36%; in data set [2], 34%; in data set [3], 38%; in [4], 27%.
`O=CC1=C/C(=C/NCCN2CCOCC2)C(=O)c2ncccc21`: the outcome in [1], in data set [2] and in data set [3] was Active. For the same compound, the result in [5], in [6] and in data set [7] was inactive. The Activity in data set [4] was 5%.
With `CCN/C=C1/C=C(C=O)c2cccnc2C1=O`, the result in data set [1], in data set [2], in data set [5], in data set [3], in data set [6] and in data set [7] was Active. Further, in [4], the Activity was 5%.
Take `O=CC1=C/C(=C/NCCCN2CCOCC2)C(=O)c2ncccc21`: the result in [1], in data set [2] and in data set [3] was Active. For the same compound, the outcome in [5], in data set [6] and in [7] was inactive. The Activity in [4] was 5%.
In the case of `Cc1ccc(N/C=C2/C=C(C=O)c3cccnc3C2=O)cc1`, the Activity came to 23% in data set [1]; 18% in [2]; 41% in data set [5]; 25% in [3]; 44% in data set [6]; 36% in [7]. Further, the Activity in data set [4] was 5%.
Take `OC[C@@H](O)[C@@H](O)[C@H](O)[C@H](O)CO`: the Activity in [8] was found to be 50%.
Take `CC(C)(C)N/C=C1/C=C(C=O)c2cccnc2C1=O`: the outcome in data set [1], in [2], in data set [5], in data set [3], in data set [6] and in data set [7] was Active. Moreover, in [4], the Activity worked out at 5%.
For `Oc1ncnc2[nH]ncc12`, the Activity in data set [9] is 84%.
As to `CC(C)CCCCN/C=C1/C=C(C=O)c2cccnc2C1=O`, the outcome in data set [1], in data set [2] and in data set [3] was Active. Besides, the result in [5], in data set [6] and in data set [7] was inactive. In addition, the Activity in data set [4] is on record as 5%.
`CC(C)N/C=C1/C=C(C=O)c2cccnc2C1=O`: the outcome in data set [1], in [2] and in [3] was Active. The Activity in [5] worked out at 35%; in data set [6], 47%; in [7] it was 38%; in data set [4], 5%.
On to `O=CC1=C/C(=C/NCc2ccccc2)C(=O)c2ncccc21`, for which the outcome in data set [5], in data set [6] and in [7] was Active. Besides, in data set [4], the Activity stood at 5%.
As to `CN/C=C1/C=C(C=O)c2cccnc2C1=O`, the Activity was 26% in [1]; “Non-toxic” in data set [10]; 25% in data set [2]; “Non-toxic” in data set [11]; 24% in data set [3]; 5% in [4]. Also, the outcome in [5], in data set [6] and in data set [7] was Active.
In the case of `Cc1c(C)c2c(c(C)c1O)CC[C@@](C)(CCC[C@H](C)CCC[C@H](C)CCCC(C)C)O2`, in data set [12], the Activity was found to be 47%.
